From ChEMBL document CHEMBL4190394, “Discovery of Novel Pazopanib-Based HDAC and VEGFR Dual Inhibitors Targeting Cancer Epigenetics and Angiogenesis Simultaneously” (J Med Chem, 2018)
Each block holds one molecule with its values, some of them ahead of it. Active and inactive are the calls of the source. The rule behind the calls is not given here.

Tests used:
[1] = biological target: Vascular endothelial growth factor receptor 1 (Homo sapiens, UniProt P17948); test: Inhibition of VEGFR-1 (unknown origin) after 40 mins by kinase-Glo assay
Procedure, shortened: (§1)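 Kinase-Glo luminescent assay run by a contract lab. Compound, kinase, substrate and ATP diluted in kinase buffer and incubated 40 min at room temperature. IC50 obtained by nonlinear regression of normalized dose–response.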

KG-1 = test: Antiproliferative activity against human KG1 cells after 72 hrs by MTT assay; type: functional, cell-based; settings: KG-1, 72 h
Histone deacetylase = type: protein assay, Homo sapiens
MDA-MB-231 = test: Antiproliferative activity against human MDA-MB-231 cells after 72 hrs by MTT assay; type: functional, cell-based; settings: MDA-MB-231, 72 h
HeLa = test: Antiproliferative activity against human HeLa cells after 72 hrs by MTT assay; type: functional, cell-based
[2] = biological target: T1, Vascular endothelial growth factor receptor 2 (Homo sapiens, UniProt P35968); test: Inhibition of VEGFR-2 (unknown origin) after 40 mins by kinase-Glo assay; procedure, shortened: as §1
T1 sequence (P35968 whole entry): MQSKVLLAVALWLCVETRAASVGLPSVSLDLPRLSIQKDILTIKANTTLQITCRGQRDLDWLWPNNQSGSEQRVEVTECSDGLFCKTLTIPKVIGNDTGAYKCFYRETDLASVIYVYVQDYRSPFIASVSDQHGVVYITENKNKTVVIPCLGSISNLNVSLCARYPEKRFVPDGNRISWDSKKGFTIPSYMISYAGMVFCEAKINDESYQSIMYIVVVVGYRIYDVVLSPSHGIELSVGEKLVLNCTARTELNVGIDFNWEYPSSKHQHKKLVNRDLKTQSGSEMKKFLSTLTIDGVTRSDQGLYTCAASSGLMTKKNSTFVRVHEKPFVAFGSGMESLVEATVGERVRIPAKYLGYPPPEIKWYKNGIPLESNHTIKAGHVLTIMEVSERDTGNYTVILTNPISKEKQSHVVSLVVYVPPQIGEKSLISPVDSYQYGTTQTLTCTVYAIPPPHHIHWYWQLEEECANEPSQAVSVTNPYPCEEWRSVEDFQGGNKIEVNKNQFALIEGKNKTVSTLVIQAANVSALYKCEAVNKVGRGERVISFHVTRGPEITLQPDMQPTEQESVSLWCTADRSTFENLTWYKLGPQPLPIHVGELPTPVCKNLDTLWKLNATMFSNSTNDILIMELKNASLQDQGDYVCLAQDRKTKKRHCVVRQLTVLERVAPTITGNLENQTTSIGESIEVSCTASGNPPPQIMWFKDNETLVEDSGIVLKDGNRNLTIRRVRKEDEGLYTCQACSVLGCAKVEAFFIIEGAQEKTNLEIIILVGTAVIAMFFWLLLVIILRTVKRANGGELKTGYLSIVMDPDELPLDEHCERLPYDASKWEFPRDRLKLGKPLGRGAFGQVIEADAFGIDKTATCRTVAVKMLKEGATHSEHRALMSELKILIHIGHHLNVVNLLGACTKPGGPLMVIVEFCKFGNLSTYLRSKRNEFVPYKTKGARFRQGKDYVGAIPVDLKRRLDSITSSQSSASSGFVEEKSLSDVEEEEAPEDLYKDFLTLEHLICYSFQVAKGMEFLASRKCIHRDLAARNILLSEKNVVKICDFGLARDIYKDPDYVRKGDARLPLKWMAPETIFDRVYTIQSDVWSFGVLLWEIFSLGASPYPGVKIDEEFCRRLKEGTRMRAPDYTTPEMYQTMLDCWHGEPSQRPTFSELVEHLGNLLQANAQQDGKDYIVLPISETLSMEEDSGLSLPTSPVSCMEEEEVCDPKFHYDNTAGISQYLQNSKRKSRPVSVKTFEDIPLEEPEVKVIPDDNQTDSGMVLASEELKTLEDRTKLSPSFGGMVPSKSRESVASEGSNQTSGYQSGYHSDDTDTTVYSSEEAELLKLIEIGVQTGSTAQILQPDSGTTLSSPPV

[3] = biological target: Histone deacetylase 1/2/3 (Homo sapiens) (UniProt Q13547+O15379+Q92769); settings: HeLa, at 100 nM
[4] = biological target: T1, Vascular endothelial growth factor receptor 2; test: Inhibition of VEGF-stimulated VEGFR2 phosphorylation in human HUVEC cells at 100 nM preincubated for 2 hrs followed by VEGF stimulation by Western blot analysis; type: cell-based
Procedure, shortened: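 HUVECs pretreated 2 h with compound or DMSO, then stimulated with VEGF (50 ng/ml). Cells lysed in ice-cold RIPA and protein measured by BCA. Lysates run on SDS-PAGE and immunoblotted for phospho-VEGFR-2, with total VEGFR-2 as loading control. Detection by ECL.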

K562 = test: Antiproliferative activity against human K562 cells after 72 hrs by MTT assay; type: functional, cell-based; settings: K562, 72 h
ACHN = test: Antiproliferative activity against human ACHN cells after 72 hrs by MTT assay; type: functional, cell-based
[5] = biological target: T1, Vascular endothelial growth factor receptor 2; test: Inhibition of VEGFR-2 (unknown origin) at 0.2 uM after 40 mins by kinase-Glo assay relative to control
Procedure, shortened: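 VEGFR-2 tested at a single 200 nM concentration in a Kinase-Glo assay. Compound, kinase, substrate and ATP incubated 40 min at room temperature, then Kinase-Glo reagent added for 15 min and luminescence read. Inhibition rate reported. Replicates n ≥ 2.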

Histone deacetylase 2 = Histone deacetylase 2 (Homo sapiens, UniProt Q92769)
HEL = test: Antiproliferative activity against human HEL cells after 72 hrs by MTT assay; type: functional, cell-based
HUVEC [6] = test: Cytotoxicity activity against HUVEC after 72 hrs by MTT assay; type: cell-based; settings: Homo sapiens
Procedure, shortened: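 HUVECs kept in RPMI1640 with 10% FBS at 37 °C, 5% CO2. Cells seeded the day before, grown 12 h, then exposed to a range of compound concentrations for 72 h. Then 0.5% MTT added for 4 h, formazan dissolved in DMSO, and absorbance read at 570 nm.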

[7] = biological target: Macrophage colony-stimulating factor 1 receptor (Homo sapiens, UniProt P07333); test: Inhibition of C-fms (unknown origin) after 40 mins by kinase-Glo assay
HUVEC [8] = test: Antiangiogenic activity in human HUVEC cells assessed as reduction in capillary-like tubular network formation at 0.1 uM after 6 hrs by phase-contrast microscopy; type: functional, cell-based
Procedure, shortened: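 HUVECs trypsinized and seeded at 40000/well on Matrigel polymerized 0.5 h at 37 °C. Cells held 6 h at 37 °C in M199 with 5% FBS, with compound or DMSO. Tube formation viewed and photographed by phase-contrast microscopy at 200 magnification. Three independent experiments.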

[9] = biological target: Mast/stem cell growth factor receptor Kit (Homo sapiens, UniProt P10721); test: Inhibition of C-kit (unknown origin) after 40 mins by kinase-Glo assay; procedure, shortened: as §1
AGS = test: Antiproliferative activity against human AGS cells after 72 hrs by MTT assay; type: functional, cell-based
MOLT-4 = test: Antiproliferative activity against human MOLT4 cells after 72 hrs by MTT assay; type: functional, cell-based; settings: MOLT-4, 72 h
[10] = biological target: Platelet-derived growth factor receptor beta (Homo sapiens, UniProt P09619); test: Inhibition of PDGFRbeta (unknown origin) after 40 mins by kinase-Glo assay; procedure, shortened: as §1
Chain of Platelet-derived growth factor receptor beta (P09619 whole entry): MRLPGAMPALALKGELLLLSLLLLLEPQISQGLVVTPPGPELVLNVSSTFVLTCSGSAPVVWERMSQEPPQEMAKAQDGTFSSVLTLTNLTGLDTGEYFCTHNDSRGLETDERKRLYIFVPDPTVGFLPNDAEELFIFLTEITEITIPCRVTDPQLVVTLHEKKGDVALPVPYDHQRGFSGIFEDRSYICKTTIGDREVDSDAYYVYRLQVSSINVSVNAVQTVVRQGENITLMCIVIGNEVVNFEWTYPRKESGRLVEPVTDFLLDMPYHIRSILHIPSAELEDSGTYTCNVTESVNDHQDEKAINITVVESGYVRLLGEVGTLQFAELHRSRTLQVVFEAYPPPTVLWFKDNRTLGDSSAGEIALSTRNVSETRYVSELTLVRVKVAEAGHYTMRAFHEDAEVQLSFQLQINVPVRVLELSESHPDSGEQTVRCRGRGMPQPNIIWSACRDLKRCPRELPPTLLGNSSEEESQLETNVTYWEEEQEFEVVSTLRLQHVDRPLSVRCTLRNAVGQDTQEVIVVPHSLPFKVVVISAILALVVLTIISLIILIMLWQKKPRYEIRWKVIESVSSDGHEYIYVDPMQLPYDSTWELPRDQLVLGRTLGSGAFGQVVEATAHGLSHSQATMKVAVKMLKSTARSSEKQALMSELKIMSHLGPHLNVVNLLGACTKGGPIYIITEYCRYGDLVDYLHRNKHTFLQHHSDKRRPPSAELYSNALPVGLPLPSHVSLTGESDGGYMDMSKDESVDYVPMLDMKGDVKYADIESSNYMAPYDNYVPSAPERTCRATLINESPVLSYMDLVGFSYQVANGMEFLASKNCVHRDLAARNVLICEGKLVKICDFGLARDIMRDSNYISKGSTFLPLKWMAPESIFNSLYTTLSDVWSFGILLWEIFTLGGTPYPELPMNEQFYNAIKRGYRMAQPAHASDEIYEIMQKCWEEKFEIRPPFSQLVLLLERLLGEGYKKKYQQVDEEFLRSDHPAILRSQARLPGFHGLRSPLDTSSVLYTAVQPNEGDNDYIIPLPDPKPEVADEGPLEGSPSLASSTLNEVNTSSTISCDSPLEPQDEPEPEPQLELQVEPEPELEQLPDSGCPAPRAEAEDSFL

[11] = biological target: Vascular endothelial growth factor receptor 3 (Homo sapiens, UniProt P35916); test: Inhibition of VEGFR-3 (unknown origin) after 40 mins by kinase-Glo assay
Chain of Vascular endothelial growth factor receptor 3 (P35916 whole entry): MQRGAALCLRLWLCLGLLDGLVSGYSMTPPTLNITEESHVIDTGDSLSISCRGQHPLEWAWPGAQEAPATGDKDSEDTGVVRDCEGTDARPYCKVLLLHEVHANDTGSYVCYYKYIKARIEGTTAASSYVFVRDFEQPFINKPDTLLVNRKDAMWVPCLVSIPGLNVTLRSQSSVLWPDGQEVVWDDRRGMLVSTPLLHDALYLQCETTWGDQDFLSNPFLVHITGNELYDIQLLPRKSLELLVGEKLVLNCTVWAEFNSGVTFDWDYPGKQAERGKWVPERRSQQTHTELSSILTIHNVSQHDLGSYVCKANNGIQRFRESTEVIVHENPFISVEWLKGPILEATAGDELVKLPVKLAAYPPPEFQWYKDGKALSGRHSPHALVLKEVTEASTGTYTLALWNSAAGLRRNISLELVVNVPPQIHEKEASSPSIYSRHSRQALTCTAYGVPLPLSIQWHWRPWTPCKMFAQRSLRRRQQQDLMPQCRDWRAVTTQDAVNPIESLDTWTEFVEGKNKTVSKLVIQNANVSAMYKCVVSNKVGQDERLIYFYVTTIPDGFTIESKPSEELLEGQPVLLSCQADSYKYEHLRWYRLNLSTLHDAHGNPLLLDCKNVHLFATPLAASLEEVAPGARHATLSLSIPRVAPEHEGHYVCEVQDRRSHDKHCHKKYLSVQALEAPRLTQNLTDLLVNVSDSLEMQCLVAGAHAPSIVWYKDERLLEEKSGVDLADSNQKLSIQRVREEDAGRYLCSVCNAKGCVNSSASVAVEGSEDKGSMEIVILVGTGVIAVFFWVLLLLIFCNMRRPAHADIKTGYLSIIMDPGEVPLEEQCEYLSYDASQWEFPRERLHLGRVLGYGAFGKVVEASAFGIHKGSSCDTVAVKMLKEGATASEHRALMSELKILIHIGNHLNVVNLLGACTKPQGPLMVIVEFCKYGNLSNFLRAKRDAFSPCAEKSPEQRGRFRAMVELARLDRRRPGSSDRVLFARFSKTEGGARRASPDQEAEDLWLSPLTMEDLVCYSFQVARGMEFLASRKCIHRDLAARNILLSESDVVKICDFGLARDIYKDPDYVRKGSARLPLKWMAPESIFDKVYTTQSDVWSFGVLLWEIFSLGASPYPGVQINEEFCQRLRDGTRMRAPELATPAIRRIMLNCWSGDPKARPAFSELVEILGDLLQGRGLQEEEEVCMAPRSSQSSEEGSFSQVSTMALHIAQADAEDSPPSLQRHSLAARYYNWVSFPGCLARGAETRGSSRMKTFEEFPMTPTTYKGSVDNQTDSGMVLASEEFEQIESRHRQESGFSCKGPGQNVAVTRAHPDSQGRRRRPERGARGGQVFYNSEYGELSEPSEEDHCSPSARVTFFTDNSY

Thoracic aorta = test: Antiangiogenic activity in Sprague-Dawley rat thoracic aorta ring assessed as reduction in micro-vessel growth at 5 uM treated every day for 6 days by matrigel-based inverted microscopic analysis relative to control; type: functional, tissue-based
Procedure, shortened: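 Aortas taken from 4–6-week-old Sprague–Dawley rats, cut into 1-mm rings and embedded in Matrigel. Rings held 30 min at 37 °C, 5% CO2, then treated daily for 6 days with compound or 0.5% DMSO vehicle. Microvessel outgrowth photographed on day 7 at ×200. Three independent experiments.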

HT-1080 = test: Antiproliferative activity against human HT1080 cells after 72 hrs by MTT assay; type: functional, cell-based; settings: HT-1080, 72 h
HT-29 [12] = test: Antiproliferative activity against human HT-29 cells after 72 hrs by MTT assay; type: functional, cell-based; settings: HT-29, 72 h
[13] = biological target: Fibroblast growth factor receptor 1 (Homo sapiens, UniProt P11362); test: Inhibition of FGFR1 (unknown origin) after 40 mins by kinase-Glo assay
Chain of Fibroblast growth factor receptor 1 (P11362 whole entry): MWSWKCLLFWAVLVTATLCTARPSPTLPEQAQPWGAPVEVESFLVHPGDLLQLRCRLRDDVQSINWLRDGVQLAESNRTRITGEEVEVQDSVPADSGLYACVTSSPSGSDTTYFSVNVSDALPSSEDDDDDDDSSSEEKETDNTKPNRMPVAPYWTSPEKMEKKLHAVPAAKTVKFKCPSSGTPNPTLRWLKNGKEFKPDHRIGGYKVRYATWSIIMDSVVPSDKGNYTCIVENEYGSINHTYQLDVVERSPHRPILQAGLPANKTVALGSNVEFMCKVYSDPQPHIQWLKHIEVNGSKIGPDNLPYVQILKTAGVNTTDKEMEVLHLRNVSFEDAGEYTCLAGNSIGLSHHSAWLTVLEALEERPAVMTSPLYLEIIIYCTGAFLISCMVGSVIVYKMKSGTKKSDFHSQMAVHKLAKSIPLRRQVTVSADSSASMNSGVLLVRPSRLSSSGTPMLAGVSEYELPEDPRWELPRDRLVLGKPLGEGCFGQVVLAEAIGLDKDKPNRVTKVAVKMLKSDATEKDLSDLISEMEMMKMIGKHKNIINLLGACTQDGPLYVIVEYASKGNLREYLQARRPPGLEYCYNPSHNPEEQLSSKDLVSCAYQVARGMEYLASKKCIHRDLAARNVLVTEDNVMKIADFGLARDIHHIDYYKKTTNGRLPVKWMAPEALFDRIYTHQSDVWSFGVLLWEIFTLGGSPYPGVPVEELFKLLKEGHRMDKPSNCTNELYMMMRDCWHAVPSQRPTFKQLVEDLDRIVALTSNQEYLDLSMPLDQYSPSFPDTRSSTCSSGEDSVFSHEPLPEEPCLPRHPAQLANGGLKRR

Histone deacetylase 8 = Histone deacetylase 8 (Homo sapiens, UniProt Q9BY41); test: Inhibition of HDAC8 (unknown origin) using fluorogenic Boc-Lys(trifluoroacetyl)-AMC as substrate preincubated for 5 mins followed by substrate addition measured after 30 mins by fluorescence-based assay
Chain of Histone deacetylase 8 (Q9BY41 whole entry): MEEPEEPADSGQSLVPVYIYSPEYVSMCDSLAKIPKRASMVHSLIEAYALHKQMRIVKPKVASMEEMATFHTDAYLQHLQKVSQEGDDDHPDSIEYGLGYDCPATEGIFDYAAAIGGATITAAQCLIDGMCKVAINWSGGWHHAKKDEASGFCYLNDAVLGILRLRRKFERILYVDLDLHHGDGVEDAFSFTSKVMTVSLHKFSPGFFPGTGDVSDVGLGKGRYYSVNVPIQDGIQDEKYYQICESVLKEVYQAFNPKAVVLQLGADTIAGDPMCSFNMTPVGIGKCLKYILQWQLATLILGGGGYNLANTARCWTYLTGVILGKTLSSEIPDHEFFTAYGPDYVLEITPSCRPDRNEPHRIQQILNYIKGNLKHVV

[14] = biological target: Protein deacetylase HDAC6 (Homo sapiens, UniProt Q9UBN7); test: Inhibition of HDAC6 (unknown origin) using fluorogenic Boc-Lys(acetyl)-AMC as substrate preincubated for 5 mins followed by substrate addition measured after 30 mins by fluorescence-based assay
PC-3 = test: Antiproliferative activity against human PC3 cells after 72 hrs by MTT assay; type: functional, cell-based; settings: PC-3, 72 h
HT-29 [15] = test: Antitumor activity against human HT-29 cells xenografted in BALB/c nu mouse assessed as tumor growth level at 100 mg/kg, po administered for 25 consecutive days measured every 3 days during compound dosing relative to control; type: functional
Procedure, shortened: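 HT-29 cells (1×10^7) implanted s.c. in right flank of male BALB/c-nu mice aged 5–6 weeks. At about 100 mm³ (day 10), mice randomized 6 per group and dosed orally for 25 consecutive days. Controls received PBS with 5% DMSO. T/C is mean RTV (Vt/V0) treated over control. TGI taken from final tumor weights. Student's two-tailed t test.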

IC50 [1]: 35 nM
IC50 (Histone deacetylase): 3.3 nM
IC50 (MDA-MB-231): 2960 nM
IC50 (HeLa): 4360 nM
IC50 [2]: 46 nM
inhibition [3]: Active
inhibition [4]: Active
IC50 (K562): 990 nM
IC50 (ACHN): > 5000 nM
inhibition [5]: 93%
IC50 (Histone deacetylase 2): 380 nM
IC50 [7]: 581 nM
IC50 [9]: 163 nM
IC50 (AGS): 4440 nM
IC50 (MOLT-4): 310 nM
IC50 [10]: 111 nM
IC50 [11]: 113 nM
IC50 (HT-1080): 1970 nM
IC50 (HT-29 [12]): 2510 nM
IC50 [13]: 409 nM
IC50 (Histone deacetylase 8): 1660 nM
IC50 [14]: 72 nM
IC50 (PC-3): 1690 nM
Compound: Cc1c2ccc(N(C)c3ccnc(Nc4ccc(C(=O)NCCCCCCC(=O)NO)cc4)n3)cc2nn1C
IC50 (KG-1): 1600 nM
IC50 (HEL): 2800 nM
IC50 (HUVEC [6]): 21100 nM
Activity (HUVEC [8]): Active
Activity (Thoracic aorta): Active

inhibition [4]: inactive
Compound: O=C(CCCCCCC(=O)Nc1ccccc1)NO [VORINOSTAT]
T/C (HT-29 [15]): 66%
